Experimental data as given in ChEMBL document CHEMBL1221386, “Synthesis and pharmacological evaluation of 3-aryl-3-azolylpropan-1-amines as selective triple serotonin/norepinephrine/dopamine reuptake inhibitors” (Bioorg Med Chem Lett, 2010).

Key:
[1] = Oral bioavailability in rat at 10 mg/kg; type: ADME, organism-based; conditions: in vivo
Mus musculus [2] = test: Antidepressant activity in mouse assessed as reduction of mobility time at 3 mg/kg, po by tail suspension test; type: functional; design: scale not given: the % may be the effect or the level left
Procedure, shortened: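 Mouse tail suspension test run as an oral dose–response. Read-out is percent reduction of immobility time; minimal effective dose taken at p<0.05.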

[3] = AUC (0 to infinity) in rat at 10 mg/kg, iv; type: ADME, organism-based; design: time infinity, dose 10 mg/kg, route intravenous; conditions: plasma
Mus musculus [4] = test: Antidepressant activity in mouse assessed as change in locomotion at 150 mg/kg, po; type: functional
Procedure, shortened: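 Spontaneous locomotor activity in mice measured 1 h after oral dosing. Expressed relative to the control group set at 100%.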

Cytochrome P450 2D6 = Cytochrome P450 2D6 (Homo sapiens, UniProt P10635); test: Inhibition of CYP2D6; type: ADME
Mus musculus [5] = test: Antidepressant activity in po dosed mouse assessed as reduction of mobility time by tail suspension test; type: functional; conditions: read-out: MED
Procedure, shortened: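 Mouse tail suspension test with oral dose–response. Read-out is immobility time, reported as % reduction of immobility. Minimal effective dose is the lowest dose giving p <0.05. Doses are in mg/kg.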

Mus musculus [6] = test: Antidepressant activity in po dosed mouse assessed as reduction of mobility time by forced swimming test; type: functional
Procedure, shortened: (§1)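 Mouse forced swimming test with oral dosing. Read-out is immobility time, expressed as % reduction of immobility. Minimal effective dose is the lowest dose with p <0.05. ED50 is given with 95% confidence limits. Doses are in mg/kg.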

[7] = biological target: T1, Sodium-dependent noradrenaline transporter (Homo sapiens, UniProt P23975); test: Inhibition of norepinephrine reuptake at human NET expressed in MDCK cells at 100 nM
Mus musculus [8] = test: Potentiation of […]-induced serotonin syndrome like behavior in mouse at 30 mg/kg, po; type: functional
Procedure, shortened: (§2)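 Mice, oral dosing. For serotonin potentiation, 5-hydroxytryptophan (5-HTP, serotonin precursor) is given to induce serotonin syndrome-like head twitch/stereotypy counts. Response is expressed as % potentiation relative to control group (0%). Minimal effective dose is the lowest dose reaching p <0.05. Doses are in mg/kg.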

[9] = biological target: T2, Sodium-dependent dopamine transporter (Homo sapiens, UniProt Q01959); test: Inhibition of dopamine reuptake at human dopamine transporter expressed in CHO cells at 100 nM
[10] = Clearance in rat at 10 mg/kg, iv; type: ADME, organism-based; design: dose 10 mg/kg, route intravenous; conditions: in vivo
Cytochrome P450 2C9 = Cytochrome P450 2C9 (Homo sapiens, UniProt P11712); test: Inhibition of CYP2C9; type: ADME
Mus musculus [11] = test: Anxiolytic activity in mouse assessed as inhibition of marble buried at 30 mg/kg, ip by marble burying test; type: functional; conditions: route intraperitoneal
[12] = Half life in rat liver microsomes; type: ADME, Microsome
Procedure, shortened: (§3)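 Metabolic stability in human or rat liver microsomes. Half-lives measurable up to 60 min.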

[13] = Volume of distribution at steady state in rat at 10 mg/kg, iv; type: ADME, organism-based; design: dose 10 mg/kg, route intravenous; conditions: in vivo, read-out: Vdss
[14] = Cmax in rat at 10 mg/kg, po; type: ADME, organism-based; design: dose 10 mg/kg, route oral; conditions: in vivo
Cytochrome P450 2C19 = Cytochrome P450 2C19 (Homo sapiens, UniProt P33261); test: Inhibition of CYP2C19; type: ADME
[15] = biological target: T1, Sodium-dependent noradrenaline transporter; test: Inhibition of norepinephrine reuptake at human NET expressed in MDCK cells; type: cell-based
[16] = biological target: T3, 5-hydroxytryptamine receptor 2C (Homo sapiens) (UniProt P28335); test: Inhibition of 5HT2C receptor at 10 uM
T3 sequence (whole entry): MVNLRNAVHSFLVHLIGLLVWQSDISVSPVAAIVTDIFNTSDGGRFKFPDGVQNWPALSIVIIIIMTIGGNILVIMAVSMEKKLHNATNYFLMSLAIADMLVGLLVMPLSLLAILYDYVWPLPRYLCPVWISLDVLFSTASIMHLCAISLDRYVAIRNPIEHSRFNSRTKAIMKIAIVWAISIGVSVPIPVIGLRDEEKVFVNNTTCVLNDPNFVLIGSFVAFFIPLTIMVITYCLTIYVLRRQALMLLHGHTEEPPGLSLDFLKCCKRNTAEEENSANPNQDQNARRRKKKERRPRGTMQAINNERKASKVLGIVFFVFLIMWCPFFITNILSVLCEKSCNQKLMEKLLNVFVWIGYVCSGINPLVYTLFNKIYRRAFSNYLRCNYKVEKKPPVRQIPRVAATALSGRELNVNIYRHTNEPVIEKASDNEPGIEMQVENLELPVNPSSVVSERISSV

[17] = biological target: Sodium-dependent serotonin transporter (Homo sapiens, UniProt P31645); test: Inhibition of serotonin reuptake at human SERT expressed in HEK293 cells at 100 nM
[18] = biological target: Histamine H1 receptor (Homo sapiens) (UniProt P35367); test: Inhibition of histamine H1 receptor at 10 uM
[19] = Cmax in rat at 10 mg/kg, iv; type: ADME, organism-based; design: dose 10 mg/kg, route intravenous; conditions: in vivo
[20] = Half life in human liver microsomes; type: ADME, Microsome; procedure, shortened: as §3
[21] = biological target: Muscarinic acetylcholine receptor M3 (Homo sapiens) (UniProt P20309); test: Inhibition of muscarinic M3 receptor at 10 uM
Mus musculus [22] = test: Analgesic activity in mouse assessed as reduction of acetic acid-induced writhing at 30 mg/kg
Mus musculus [23] = test: Antidepressant activity in mouse assessed as reduction of mobility time by forced swimming test at 10 mg/kg, po; type: functional; design: scale not given: the % may be the effect or the level left; procedure, shortened: as §1
Mus musculus [24] = test: Potentiation of […]-induced serotonin syndrome like behavior in po dosed mouse; type: functional; conditions: read-out: MED; procedure, shortened: as §2
[25] = AUC in rat at 10 mg/kg, iv; type: ADME, organism-based; design: dose 10 mg/kg, route intravenous; conditions: plasma
[26] = biological target: T2, Sodium-dependent dopamine transporter; test: Inhibition of dopamine reuptake at human dopamine transporter expressed in CHO cells; type: cell-based
Procedure, shortened: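 CHO-K1 cells stably expressing human DAT, assayed for [3H]DA uptake in duplicate. Nomifensine served as standard. IC50 determined.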

[27] = Half life in rat at 10 mg/kg, po; type: ADME, organism-based; design: dose 10 mg/kg, route oral; conditions: in vivo
[28] = Half life in rat at 10 mg/kg, iv; type: ADME, organism-based; design: dose 10 mg/kg, route intravenous; conditions: in vivo
Cytochrome P450 3A4 = Cytochrome P450 3A4 (Homo sapiens, UniProt P08684); test: Inhibition of CYP3A4; type: ADME
[29] = AUC in rat at 10 mg/kg, po; type: ADME, organism-based; design: dose 10 mg/kg, route oral; conditions: plasma

T2 sequence (Q01959 whole entry): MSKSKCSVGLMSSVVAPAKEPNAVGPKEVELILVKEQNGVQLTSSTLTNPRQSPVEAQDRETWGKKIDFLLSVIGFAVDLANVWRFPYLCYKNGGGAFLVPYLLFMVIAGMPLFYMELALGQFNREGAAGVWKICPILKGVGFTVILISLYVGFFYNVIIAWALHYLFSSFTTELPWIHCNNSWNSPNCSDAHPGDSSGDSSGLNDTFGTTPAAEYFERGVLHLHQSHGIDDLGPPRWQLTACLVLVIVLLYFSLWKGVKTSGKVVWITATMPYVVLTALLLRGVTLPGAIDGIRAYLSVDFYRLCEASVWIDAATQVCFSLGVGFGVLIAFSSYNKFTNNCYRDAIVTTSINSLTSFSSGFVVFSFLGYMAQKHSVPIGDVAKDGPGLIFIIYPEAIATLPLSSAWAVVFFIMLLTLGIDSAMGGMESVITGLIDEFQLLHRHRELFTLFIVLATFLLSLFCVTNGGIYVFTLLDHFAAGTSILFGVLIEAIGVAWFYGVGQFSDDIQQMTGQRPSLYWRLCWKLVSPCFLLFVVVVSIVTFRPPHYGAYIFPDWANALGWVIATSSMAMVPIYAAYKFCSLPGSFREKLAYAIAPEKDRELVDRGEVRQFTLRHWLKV
T1 sequence (P23975 whole entry): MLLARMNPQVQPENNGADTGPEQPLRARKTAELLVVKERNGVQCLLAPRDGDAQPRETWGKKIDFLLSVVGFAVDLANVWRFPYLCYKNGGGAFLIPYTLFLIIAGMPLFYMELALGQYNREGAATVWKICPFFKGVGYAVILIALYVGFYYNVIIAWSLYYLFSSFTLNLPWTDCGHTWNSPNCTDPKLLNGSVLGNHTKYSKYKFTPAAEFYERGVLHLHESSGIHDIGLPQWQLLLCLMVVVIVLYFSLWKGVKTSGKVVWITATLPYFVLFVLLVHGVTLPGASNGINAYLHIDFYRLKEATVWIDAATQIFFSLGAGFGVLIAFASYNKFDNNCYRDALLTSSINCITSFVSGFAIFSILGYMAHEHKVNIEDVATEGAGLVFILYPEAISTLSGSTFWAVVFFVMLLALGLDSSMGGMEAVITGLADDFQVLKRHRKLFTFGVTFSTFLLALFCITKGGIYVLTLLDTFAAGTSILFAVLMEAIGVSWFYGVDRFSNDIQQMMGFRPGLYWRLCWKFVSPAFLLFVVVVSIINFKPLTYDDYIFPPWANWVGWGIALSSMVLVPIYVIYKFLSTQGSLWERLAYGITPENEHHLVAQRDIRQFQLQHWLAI
Sodium-dependent serotonin transporter, sequence (P31645 whole entry, looked up): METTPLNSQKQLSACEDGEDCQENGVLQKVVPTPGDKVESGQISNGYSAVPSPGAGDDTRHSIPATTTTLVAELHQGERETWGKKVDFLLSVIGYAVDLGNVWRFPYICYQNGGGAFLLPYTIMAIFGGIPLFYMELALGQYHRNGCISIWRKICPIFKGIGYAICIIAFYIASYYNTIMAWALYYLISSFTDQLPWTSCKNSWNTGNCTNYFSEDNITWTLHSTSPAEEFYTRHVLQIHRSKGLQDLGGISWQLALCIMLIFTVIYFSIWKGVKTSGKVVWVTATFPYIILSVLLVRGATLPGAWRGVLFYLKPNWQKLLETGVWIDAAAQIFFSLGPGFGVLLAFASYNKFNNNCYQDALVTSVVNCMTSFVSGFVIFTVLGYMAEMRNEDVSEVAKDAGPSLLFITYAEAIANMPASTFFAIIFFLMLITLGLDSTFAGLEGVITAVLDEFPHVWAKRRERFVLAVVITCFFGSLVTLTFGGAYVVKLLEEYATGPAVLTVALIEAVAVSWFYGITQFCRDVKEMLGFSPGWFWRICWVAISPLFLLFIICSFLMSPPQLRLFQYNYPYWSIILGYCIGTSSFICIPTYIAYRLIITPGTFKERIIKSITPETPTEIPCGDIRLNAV
Cytochrome P450 2C19, sequence (P33261 whole entry): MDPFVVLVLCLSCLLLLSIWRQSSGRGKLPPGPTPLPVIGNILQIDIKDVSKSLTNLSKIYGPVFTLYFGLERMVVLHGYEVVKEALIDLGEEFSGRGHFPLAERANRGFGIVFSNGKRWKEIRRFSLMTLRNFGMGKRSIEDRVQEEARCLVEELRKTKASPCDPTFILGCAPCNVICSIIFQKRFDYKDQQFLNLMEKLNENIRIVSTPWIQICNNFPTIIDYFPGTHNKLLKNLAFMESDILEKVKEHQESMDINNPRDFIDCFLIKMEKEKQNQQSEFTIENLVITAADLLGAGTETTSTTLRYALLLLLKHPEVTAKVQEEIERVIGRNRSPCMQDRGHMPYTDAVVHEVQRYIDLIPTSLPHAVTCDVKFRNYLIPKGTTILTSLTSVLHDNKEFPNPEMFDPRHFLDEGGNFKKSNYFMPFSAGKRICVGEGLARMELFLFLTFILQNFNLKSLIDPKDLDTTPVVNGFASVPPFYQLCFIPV
Cytochrome P450 2C9, sequence (P11712 whole entry): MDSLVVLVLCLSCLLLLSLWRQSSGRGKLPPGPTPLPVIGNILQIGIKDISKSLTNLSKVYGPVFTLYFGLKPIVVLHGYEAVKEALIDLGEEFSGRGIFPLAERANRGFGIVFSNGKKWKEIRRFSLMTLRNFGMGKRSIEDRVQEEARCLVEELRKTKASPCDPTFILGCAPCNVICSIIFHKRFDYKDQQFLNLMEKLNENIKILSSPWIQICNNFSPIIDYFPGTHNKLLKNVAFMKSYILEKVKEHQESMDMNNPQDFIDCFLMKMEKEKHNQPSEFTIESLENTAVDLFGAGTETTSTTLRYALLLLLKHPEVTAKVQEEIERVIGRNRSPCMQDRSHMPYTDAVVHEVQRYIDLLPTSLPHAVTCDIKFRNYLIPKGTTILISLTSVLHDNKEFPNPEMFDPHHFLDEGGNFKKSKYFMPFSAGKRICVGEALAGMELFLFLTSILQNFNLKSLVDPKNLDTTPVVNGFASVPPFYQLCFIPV
Cytochrome P450 3A4, sequence (P08684 whole entry): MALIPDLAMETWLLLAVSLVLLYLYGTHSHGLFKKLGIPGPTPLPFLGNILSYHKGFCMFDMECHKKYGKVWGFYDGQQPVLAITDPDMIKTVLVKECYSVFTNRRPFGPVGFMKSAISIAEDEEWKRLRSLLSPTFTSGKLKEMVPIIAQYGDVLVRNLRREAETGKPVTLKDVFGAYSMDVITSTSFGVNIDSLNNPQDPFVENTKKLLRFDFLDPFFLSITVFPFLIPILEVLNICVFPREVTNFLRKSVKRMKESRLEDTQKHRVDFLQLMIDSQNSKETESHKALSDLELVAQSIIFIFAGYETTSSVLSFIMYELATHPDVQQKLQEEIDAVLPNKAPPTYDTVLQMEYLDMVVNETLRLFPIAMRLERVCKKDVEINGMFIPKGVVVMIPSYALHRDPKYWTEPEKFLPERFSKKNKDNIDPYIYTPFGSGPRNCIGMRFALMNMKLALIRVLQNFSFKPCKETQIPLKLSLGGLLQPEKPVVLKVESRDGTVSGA
Cytochrome P450 2D6, sequence (P10635 whole entry): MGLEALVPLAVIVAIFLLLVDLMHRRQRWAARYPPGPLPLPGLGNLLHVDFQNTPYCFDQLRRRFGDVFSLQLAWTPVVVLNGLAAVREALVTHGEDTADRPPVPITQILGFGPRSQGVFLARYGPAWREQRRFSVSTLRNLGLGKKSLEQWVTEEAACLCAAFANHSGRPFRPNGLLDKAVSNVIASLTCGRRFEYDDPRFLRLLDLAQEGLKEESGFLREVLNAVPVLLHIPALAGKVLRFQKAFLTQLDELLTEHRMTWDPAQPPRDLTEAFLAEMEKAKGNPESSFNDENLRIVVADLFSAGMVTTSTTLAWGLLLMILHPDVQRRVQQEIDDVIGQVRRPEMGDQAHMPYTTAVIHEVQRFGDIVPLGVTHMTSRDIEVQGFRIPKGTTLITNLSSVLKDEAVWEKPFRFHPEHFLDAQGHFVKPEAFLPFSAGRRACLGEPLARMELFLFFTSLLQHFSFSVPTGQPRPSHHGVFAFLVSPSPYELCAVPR
Muscarinic acetylcholine receptor M3 (Homo sapiens), sequence (P20309 whole entry, looked up): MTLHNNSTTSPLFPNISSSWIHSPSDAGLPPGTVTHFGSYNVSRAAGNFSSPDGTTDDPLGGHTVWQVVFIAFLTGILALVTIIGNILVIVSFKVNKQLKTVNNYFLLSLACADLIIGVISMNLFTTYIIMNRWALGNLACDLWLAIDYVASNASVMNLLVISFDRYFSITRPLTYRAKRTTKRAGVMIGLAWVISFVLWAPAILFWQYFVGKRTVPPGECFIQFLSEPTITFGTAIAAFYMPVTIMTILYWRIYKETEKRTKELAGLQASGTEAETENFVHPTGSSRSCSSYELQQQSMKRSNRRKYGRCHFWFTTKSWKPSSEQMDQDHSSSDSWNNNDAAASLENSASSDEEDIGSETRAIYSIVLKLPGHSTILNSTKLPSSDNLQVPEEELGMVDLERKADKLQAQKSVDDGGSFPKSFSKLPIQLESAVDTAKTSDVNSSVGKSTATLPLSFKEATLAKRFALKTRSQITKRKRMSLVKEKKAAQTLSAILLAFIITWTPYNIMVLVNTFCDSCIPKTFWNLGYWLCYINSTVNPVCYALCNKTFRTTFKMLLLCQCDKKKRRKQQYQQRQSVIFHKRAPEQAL
Histamine H1 receptor (Homo sapiens), sequence (P35367 whole entry): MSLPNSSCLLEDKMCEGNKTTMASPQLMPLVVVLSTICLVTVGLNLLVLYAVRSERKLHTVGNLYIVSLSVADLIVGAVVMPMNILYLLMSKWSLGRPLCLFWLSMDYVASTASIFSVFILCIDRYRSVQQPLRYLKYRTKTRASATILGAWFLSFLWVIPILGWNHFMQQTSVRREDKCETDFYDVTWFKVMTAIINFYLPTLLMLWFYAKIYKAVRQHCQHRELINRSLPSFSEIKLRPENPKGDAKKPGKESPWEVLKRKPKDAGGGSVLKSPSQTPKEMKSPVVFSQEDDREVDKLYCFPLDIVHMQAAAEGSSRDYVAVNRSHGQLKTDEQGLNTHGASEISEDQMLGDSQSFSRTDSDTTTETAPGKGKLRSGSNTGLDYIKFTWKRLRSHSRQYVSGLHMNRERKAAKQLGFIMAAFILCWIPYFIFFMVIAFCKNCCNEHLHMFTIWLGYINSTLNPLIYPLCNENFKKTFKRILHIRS

bioavailability [1]: 43.2% | AUC(0-inf) [3]: 4150 ng·h/mL | IC50 (Cytochrome P450 2D6): 6.9 µM | inhibition [7]: 84% | inhibition [9]: 62% | clearance [10]: 42 mL/min/kg | IC50 (Cytochrome P450 2C9): > 10 µM | half-life [12]: 0.933 h | Vd [13]: 6.8 L/kg | Cmax [14]: 334 ng/mL | IC50 (Cytochrome P450 2C19): > 10 µM | IC50 [15]: 0.0198 µM | inhibition [16]: 66% | inhibition [17]: 43% | inhibition [18]: < 20% | Cmax [19]: 3830 ng/mL | half-life [20]: > 1 h | inhibition [21]: < 20% | AUC [25]: 3830 ng·h/mL | IC50 [26]: 0.058 µM | half-life [27]: 5.48 h | half-life [28]: 3.12 h | IC50 (Cytochrome P450 3A4): > 10 µM | AUC [29]: 1280 ng·h/mL
SMILES: CNCC[C@@H](c1ccc(Cl)c(Cl)c1)n1nnc(C)n1
Activity (Mus musculus [2]): 59.6% | Activity (Mus musculus [4]): 134% | minimal effective dose (Mus musculus [5]): 3 mg/kg | ED50 (Mus musculus [6]): 22.2 mg/kg | minimal effective dose (Mus musculus [6]; read-out: MED): 10 mg/kg | Activity (Mus musculus [8]): 158% | inhibition in vivo at 30 mg/kg (Mus musculus [11]): 94.4% | inhibition in vivo at 30 mg/kg (Mus musculus [22]): 94.4% | Activity (Mus musculus [23]): 14.9% | minimal effective dose (Mus musculus [24]): 30 mg/kg
